Measured values as given in the EternaBench riboswitch data.

Assays:
MS2 coat protein [1] = assay: apparent Kd, MS2 coat protein; higher = weaker binding; RNA-MaP array
How it was run: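 Designs measured on fewer than 10 clusters were excluded from the data. The rest were RNAs transcribed from sequenced DNA templates on an Illumina sequencing chip and incubated at room temperature, with or without input ligand, with fluorescently labeled MS2 coat protein at 1.5 nM to 3 μM for 0.8–1.5 h at the lowest to 10–20 min at the highest concentrations. Apparent Kd is the median of the per-cluster binding-curve fits.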

MS2 coat protein [2] = assay: apparent Kd, MS2 coat protein; higher = weaker binding; RNA-MaP array; FMN 200 µM where present
How it was run: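 Stalled E. coli RNA polymerase produced the designs on Illumina sequencing-chip clusters. SNAP-549-labelled MS2 coat protein was added from 0.7 or 1.5 nM, doubling to 3 µM, without and then with constant ligand, in 100 mM Tris-HCl pH 7.5, 80 mM KCl, 4 mM MgCl2, BSA, DTT, yeast tRNA and Tween-20. The apparent Kd is the median of filtered per-cluster fits of green signal normalised to red-channel RNA signal and control-cluster median Fmax.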

[3] = designed as: ON switch for flavin mononucleotide, no ligand
[4] = ligand present: flavin mononucleotide, designed as: ON switch for flavin mononucleotide
[5] = designed as: OFF switch for flavin mononucleotide, no ligand
[6] = ligand present: flavin mononucleotide, designed as: OFF switch for flavin mononucleotide

Sequence	apparent Kd (MS2 coat protein [1]; [5]) [nM]	apparent Kd (MS2 coat protein [1]; [6]) [nM]	other results
AAAAGGUCCGCUACAUGAGGAUCACCCAUGUAAAGGGUAAAUCAGGAUAUGGACGGGAGUCUUAACCAGAAGGGAUUACAGGUC			apparent Kd (MS2 coat protein [1]; [3]): 31.6 nM; apparent Kd (MS2 coat protein [1]; [4]): 25.1 nM
AAAAUUGAAGGAUAUACAUGAGGAUCACCCAUGUGCAACAUAUUUGAAUGGCCUCACGGUAGAAGGUCAAAACG	6.83	7.52	
AACAAACAUGAGGAUCACCCAUGUGAGGAUAUCAAGUCCAUACCCUAAGAGGGAGUUUUGAGAAGGCACGUGUA	11.2	15.1	
AACGUCAACGUAAGGAUAUGCAGUAAGAGCGACAGGCAGAAGGUACAUGAGGAUCACCCAUGUUAACAGAACGG	8.79	9.6	
AAGAAAUUCUCACAUGAGGAUCACCCAUGUCCACACGACUAGAGAAGGGCCUUCUACGUGCACUGGCAGGAUAUCUAACCGGGA	140	87.5	
AAGCCACAUGAGGAUCACCCAUGUAAGGGUACCUGAGGAUAUCCGGCGGGACAGAAAGGAGGAGAAGGCAGAUCCA			apparent Kd (MS2 coat protein [1]; [3]): 50.2 nM; apparent Kd (MS2 coat protein [1]; [4]): 33 nM
AAGUUACACAAGAAGGAGGGCGACUUUUUCACAUGAGGAUCACCCAUGUAUCCUCUUGGAGGAACCUAGGAUAUUGCUAAGCGU	175	170	
AAUCGCCUGGGUCGCAUCCUUGCUCCGGAUACCAGUCAAUAGUUGGACCCUUGGCAGCCGUAGACAUGAGGAUCACCCAUGUAUA			apparent Kd (MS2 coat protein [1]; designed as: OFF switch for theophylline, no ligand): 53.8 nM; apparent Kd (MS2 coat protein [1]; ligand present: theophylline, designed as: OFF switch for theophylline): 109 nM
AAUGUGUAAGGAUAUACCGUUCAGUCUCUCCACAAUCGAUGGUAGAAGGUACAUGAGGAUCACCCAUGUGAGGA	14.9	15.2	
ACAAACUCAGGAUAUAACGGUGGACACAUGAGGAUCACCCAUGUAAUCCGUGUGACUUAUUUAGAAGGGAGGCGAU	8.35	8.34	
ACACAUCCACAUGAGGAUCACCCAUGUAAACCGAAAUAGCACUAGGAUAUGGGACAAACAAUUCACCAGAAGGAGUAAAAGAAA			apparent Kd (MS2 coat protein [1]; [3]): 52.7 nM; apparent Kd (MS2 coat protein [1]; [4]): 23.8 nM
ACAGAAAAUAGAGGAUAUACAAGAACAUGAGGAUCACCCAUGUAAUAACAAUAUGAUCGGUUCAAGAAGAAGGCUAAACAAAAU	14.2	12.8	
ACAGCAAACGUAGGAUAUGGGAGAACAUGAGGAUCACCCAUGUGGAAGUACGAGUUCGCUACAUACCAGAAGGACGAAAUCUAC			apparent Kd (MS2 coat protein [1]; [3]): 156 nM; apparent Kd (MS2 coat protein [1]; [4]): 35.8 nM
ACCCUGUGAGGAUAUAUGCGGUUUGAACCAGAUCAGAAAUAAUAGAAGGCACAUGAGGAUCACCCAUGUUUCUC	27.9	22.8	
ACCGAUCGAGGAUAUACAGAACAAAAGAACAUGACGAAGAAACAUGAGGAUCACCCAUGUAGAAGGCGAAAAGA	8.58	9.05	
ACGAAUGUAGGAUAUACCAGUAGGAGAUGGGUAUCAGCACCACAUGAGGAUCACCCAUGUAGAAGGACACGUGA	38.4	40.3	
ACGGUUCGAGGAUAUGUCGGUAGUUACAUGAGGAUCACCCAUGUUGUGACAUCGUGGUGGACAGAAGGCGACAUCC	201	119	
ACUGCUGUAGGAUAUCAACGAAAUAACAUGAGGAUCACCCAUGUGGCAGUGAUCAGCAGUUGAGAAGGACAUGGCC	10.9	11.3	
UUUAUGGGACAGAAGGGCAAUUUCUUUAAUUAUUAUUUAAAACAUCAUUGCAGGAUAUGUAUAACAUGAGGAUCACCCAUGUAC			apparent Kd (MS2 coat protein [2]; [3]): 36.2 nM; apparent Kd (MS2 coat protein [2]; [4]): 12.2 nM
UUUAUGUAGGAGAAGGAGGACUUCAUGAGGAUCACCCAUGUGUUAGGACUUAGGAUAUUUGACGACAUGAGGAUCACCCAUGUG			apparent Kd (MS2 coat protein [2]; [3]): 64.3 nM; apparent Kd (MS2 coat protein [2]; [4]): 56.5 nM
UUUAUUUCGGCAGGAUAUACAUGUAUAUAUAUUUCUUUAUAUCUUAUUACAUGAGGAUCACCCAUGUAGAAGGGCCUUCUUCUC			apparent Kd (MS2 coat protein [2]; [5]): 55.1 nM; apparent Kd (MS2 coat protein [2]; [6]): 49.2 nM
UUUAUUUUUACAGGAUAUCAUCUAUAUAACUCAUGCACAUGUUUACAUGAGGAUCACCCAUGUUUUGAGAAGGGUAAUGAAACA			apparent Kd (MS2 coat protein [2]; [3]): 440 nM; apparent Kd (MS2 coat protein [2]; [4]): 228 nM
UUUAUUUUUAGAGGAUAUAUUGUGUGUGAGAGAAUAGAAGGCUAAACAUACAUACAUAACAUGAGGAUCACCCAUGUCCAUGUU			apparent Kd (MS2 coat protein [2]; [3]): 69.2 nM; apparent Kd (MS2 coat protein [2]; [4]): 54.9 nM
UUUCUCGGCGAGAAGGGAGUACAUGAGGAUCACCCAUGUGGUCCAUGGAGCUCAGGAUAUCGCGAGGUCGAUGUCGACGGAGUA			apparent Kd (MS2 coat protein [2]; [5]): 127 nM; apparent Kd (MS2 coat protein [2]; [6]): 231 nM
UUUCUCGUUGUGAGGAUAUCGUUUUUGUUUUGGAUCGAGAAGGCACAUGAGGAUCACCCAUGUUUGUUGUGGUU			apparent Kd (MS2 coat protein [2]; [5]): 119 nM; apparent Kd (MS2 coat protein [2]; [6]): 87.7 nM
UUUCUUGGGCAAGGAUAUCCUGUGCGGUUCUGGCUCGUGUCUGUCACAUGAGGAUCACCCAUGUGGGAGAAGGUGCCUGCGGUC			apparent Kd (MS2 coat protein [2]; [5]): 6.13 nM; apparent Kd (MS2 coat protein [2]; [6]): 6.1 nM
